Measurements as given in ChEMBL document CHEMBL1154452, “First synthesis of novel spin-labeled derivatives of camptothecin as potential antineoplastic agents” (Eur J Med Chem, 2008).

Legend:
T-24 = test: Growth inhibition of human T24 cells after 4 days by MTT assay; format: functional; set-up: concentration or dose not given beside the values
Outline: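 After 4 days, MTT (5 mg/mL solution) added, 4 h further incubation, formazan dissolved in DMSO, absorbance read at 570 nm. Survival expressed as percent of untreated control wells; inhibition rates derived.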

[1] = Stability in human plasma assessed as level of lactone form of compound after 6 hrs by HPLC; format: ADME, cell-free; conditions: read-out: Activity
Outline: (§1)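 Incubated in plasma at 37 °C; aliquots taken at 2, 4, 6, 8 and 24 h. Protein precipitated with cold acetonitrile (-20 °C) and removed by centrifugation. Supernatant stored at -20 °C, then analysed by C-18 HPLC (methanol/water/0.1% acetic acid) with detection at 254 nm. Percent lactone = lactone level at each time point relative to t = 0 h.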

[2] = Stability in mouse plasma assessed as level of lactone form of compound after 8 hrs by HPLC; format: ADME, cell-free; conditions: read-out: Activity; outline: as §1
[3] = Stability in mouse plasma assessed as level of lactone form of compound after 4 hrs by HPLC; format: ADME, cell-free; conditions: read-out: Activity; outline: as §1
[4] = Stability in human plasma assessed as level of lactone form of compound after 24 hrs by HPLC; format: ADME, cell-free; conditions: read-out: Activity; outline: as §1
[5] = Stability in mouse plasma assessed as level of lactone form of compound after 24 hrs by HPLC; format: ADME, cell-free; conditions: read-out: Activity; outline: as §1
[6] = Stability in human plasma assessed as level of lactone form of compound after 2 hrs by HPLC; format: ADME, cell-free; conditions: read-out: Activity; outline: as §1
[7] = Stability in mouse plasma assessed as level of lactone form of compound after 2 hrs by HPLC; format: ADME, cell-free; conditions: read-out: Activity; outline: as §1
[8] = Stability in mouse plasma assessed as level of lactone form of compound after 6 hrs by HPLC; format: ADME, cell-free; conditions: read-out: Activity; outline: as §1
[9] = Stability in human plasma assessed as level of lactone form of compound after 4 hrs by HPLC; format: ADME, cell-free; conditions: read-out: Activity; outline: as §1
[10] = Stability in human plasma assessed as level of lactone form of compound after 8 hrs by HPLC; format: ADME, cell-free; conditions: read-out: Activity; outline: as §1

Compound | inhibition (INH) (T-24) | remaining at 6 h [1] | remaining at 8 h [2] | remaining at 4 h [3] | remaining at 24 h [4] | remaining at 24 h [5] | remaining at 2 h [6] | remaining at 2 h [7] | remaining at 6 h [8] | remaining at 4 h [9] | remaining at 8 h [10]
CC[C@@]1(OC(=O)[C@H](C)NC(=O)C2=CC(C)(C)N(O)C2(C)C)C(=O)OCc2c1cc1n(c2=O)Cc2cc3ccccc3nc2-1 | 25.9% |  |  |  |  |  |  |  |  |  | 
CC[C@@]1(O)C(=O)OCc2c1cc1n(c2=O)Cc2cc3ccccc3nc2-1 [CAMPTOTHECIN] | 15.4% | 19.4% | 10.9% | 40.5% | 3.8% | 5.3% | 61.4% | 55.1% | 24.5% | 28.4% | 14.6%
CC[C@@]1(OC(=O)CNC(=O)C2=CC(C)(C)N(O)C2(C)C)C(=O)OCc2c1cc1n(c2=O)Cc2cc3ccccc3nc2-1 | 34.5% | 56.1% | 31.8% | 57.6% | 7.8% | 10.8% | 78.7% | 76.3% | 43.9% | 65.2% | 34.4%
CC[C@@]1(OC(=O)[C@H](CC(C)C)NC(=O)C2=CC(C)(C)N(O)C2(C)C)C(=O)OCc2c1cc1n(c2=O)Cc2cc3ccccc3nc2-1 | 16.4% |  |  |  |  |  |  |  |  |  | 
CCc1c2c(nc3ccc(OC(=O)N4CCC(N5CCCCC5)CC4)cc13)-c1cc3c(c(=O)n1C2)COC(=O)[C@]3(O)CC [IRINOTECAN] | 23.8% |  |  |  |  |  |  |  |  |  | 
CC[C@@]1(OC(=O)[C@H](CCSC)NC(=O)C2=CC(C)(C)N(O)C2(C)C)C(=O)OCc2c1cc1n(c2=O)Cc2cc3ccccc3nc2-1 | 25.5% |  |  |  |  |  |  |  |  |  | 
CC[C@@]1(OC(=O)[C@H](Cc2ccccc2)NC(=O)C2=CC(C)(C)N(O)C2(C)C)C(=O)OCc2c1cc1n(c2=O)Cc2cc3ccccc3nc2-1 | 26.4% |  |  |  |  |  |  |  |  |  | 
